The record followed here is ChEMBL document CHEMBL1140866, “New pyrazoline bearing 4(3H)-quinazolinone inhibitors of monoamine oxidase: synthesis, biological evaluation, and structural determinants of MAO-A and MAO-B selectivity” (Bioorg Med Chem, 2009).

For data set [1], the system named is Mus musculus. Kind of data set: Antidepressant activity in albino mouse assessed as immobility time at 100 mg/kg, ip by forced swim test. In kind it is functional. The following applies: route intraperitoneal. The method in brief:
(§1)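 Mice given compounds i.p. at 100 mg/kg in DMSO/water (1:4), about 0.1 mL, 1 h before testing; controls got 0.1 mL vehicle; n = 7–8. Housed eight per cage, 20 ± 2 °C, 12 h light/dark. Each animal did the plus-maze first, then forced swim.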

The target of data set [2] is T1, Amine oxidase [flavin-containing] B (Rattus norvegicus, UniProt P19643).
T1 sequence (P19643 whole entry): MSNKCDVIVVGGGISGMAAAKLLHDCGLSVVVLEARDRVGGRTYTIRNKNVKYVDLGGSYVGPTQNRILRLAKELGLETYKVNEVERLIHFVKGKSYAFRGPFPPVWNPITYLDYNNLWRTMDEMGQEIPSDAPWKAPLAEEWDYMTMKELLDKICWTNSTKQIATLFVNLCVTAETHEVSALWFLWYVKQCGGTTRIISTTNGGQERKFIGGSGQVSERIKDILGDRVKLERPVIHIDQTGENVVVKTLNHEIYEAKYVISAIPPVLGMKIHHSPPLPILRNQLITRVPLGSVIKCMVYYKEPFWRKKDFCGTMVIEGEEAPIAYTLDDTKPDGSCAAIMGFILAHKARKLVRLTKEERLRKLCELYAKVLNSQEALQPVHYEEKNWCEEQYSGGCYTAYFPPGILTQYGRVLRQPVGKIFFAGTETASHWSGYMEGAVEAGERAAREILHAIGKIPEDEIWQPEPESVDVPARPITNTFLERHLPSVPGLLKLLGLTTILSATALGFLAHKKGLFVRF
Kind of data set: Inhibition of MAO-B in rat liver homogenate after 60 mins by residual activity plot. In kind it is tissue-based.

Data set [3] deals with Mus musculus. Briefly: Anxiolytic activity in albino mouse assessed as time spent on closed arm at 100 mg/kg, ip by plus-maze test. In kind it is functional. Details: unit not given here. The following applies: route intraperitoneal. In outline: as §1
Data set [4] deals with T2, Amine oxidase [flavin-containing] A (Rattus norvegicus, UniProt P21396).
T2 sequence (P21396 whole entry): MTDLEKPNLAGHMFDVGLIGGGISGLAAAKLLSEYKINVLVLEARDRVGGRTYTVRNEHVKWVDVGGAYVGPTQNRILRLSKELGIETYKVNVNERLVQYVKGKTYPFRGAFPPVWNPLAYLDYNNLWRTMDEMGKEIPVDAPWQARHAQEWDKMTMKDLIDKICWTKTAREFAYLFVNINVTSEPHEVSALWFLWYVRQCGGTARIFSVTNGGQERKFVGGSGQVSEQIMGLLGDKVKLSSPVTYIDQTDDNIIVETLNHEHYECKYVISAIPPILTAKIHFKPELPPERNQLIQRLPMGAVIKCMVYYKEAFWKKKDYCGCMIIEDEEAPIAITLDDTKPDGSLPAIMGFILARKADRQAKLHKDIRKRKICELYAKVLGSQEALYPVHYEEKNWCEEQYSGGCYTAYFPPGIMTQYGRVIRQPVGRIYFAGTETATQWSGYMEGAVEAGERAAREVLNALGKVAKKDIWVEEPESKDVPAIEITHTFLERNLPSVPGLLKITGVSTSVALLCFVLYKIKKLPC
Kind of data set: Inhibition of MAO-A in rat liver homogenate after 60 mins by residual activity plot. In kind it is tissue-based.

Data set [5] concerns the target T1, Amine oxidase [flavin-containing] B. Briefly: Inhibition of MAO-B in rat liver homogenate after 60 mins by Lineweaver-Burke plot. Type of data set: tissue-based. To be noted: for Activity: rat, 1 h, TDE = time-dependent effect.
In data set [6] the test system is Mus musculus. Briefly: Anxiolytic activity in albino mouse assessed as total number of entries into arms at 100 mg/kg, ip by plus-maze test. To be noted: route intraperitoneal. Type of data set: functional. In outline:
as §1

For data set [7], the target named is T2, Amine oxidase [flavin-containing] A. Briefly: Inhibition of MAO-A in rat liver homogenate after 60 mins by Lineweaver-Burke plot. Type of data set: tissue-based. To be noted: for Activity: rat, 1 h, TDE = time-dependent effect.

With `Cn1c(N/N=C(/C=C/c2cccc(Cl)c2)c2ccccc2)nc2ccccc2c1=O`, the Activity in the data set with Mus musculus [1] is 54.57%; in the data set with Mus musculus [3], 246.87; in data set [5], “tde”; in data set [7], “tde”. Moreover, the IC50 (commonly the concentration that gives 50% inhibition) stood at 1.15 µM in data set [2] and 468 µM in data set [4]. The Ki (commonly the dissociation constant of the complex between target and ligand, obtained from inhibition or displacement) was found to be 0.16 µM in data set [5] and 5.1 µM in data set [7]. In the data set on Mus musculus [6], the arm entries came to 3.15 entries.

As for `Cn1c(N/N=C(/C=C/c2ccco2)c2ccc(Cl)cc2)nc2ccccc2c1=O`, the Activity is on record as 67.88% with Mus musculus [1], 219.5 with Mus musculus [3], “tde” in data set [5] and “tde” in data set [7]. The IC50 in data set [2] amounted to 400 µM; in data set [4], 31.6 µM. Besides, the Ki came to 125 µM in data set [5] and 80.1 µM in data set [7]. The arm entries with Mus musculus [6] came out at 6.75 entries.

Take `COc1ccc(C(/C=C/c2ccco2)=N\Nc2nc3ccccc3c(=O)n2C)cc1`: the Activity in the data set on Mus musculus [1] is given as 80.38%; in the data set on Mus musculus [3], 237.25; in data set [5] it was “tde”; in data set [7], “tde”. For the same compound, the IC50 in data set [2] worked out at 419 µM; in data set [4] it was 34.2 µM. In addition, the Ki in data set [5] stood at 90.5 µM; in data set [7], 70.3 µM. For the same compound, the arm entries with Mus musculus [6] was 4.63 entries.

With `Cc1ccc(/C=C/C(=N/Nc2nc3ccccc3c(=O)n2C)c2ccccc2)cc1`, the Activity was 79.25% with Mus musculus [1], 216.12 with Mus musculus [3], “tde” in data set [5] and “tde” in data set [7]. Moreover, the IC50 turned out to be 470 µM in data set [2] and 30.5 µM in data set [4]. Besides, the Ki is 64.6 µM in data set [5] and 30.2 µM in data set [7]. Further, the arm entries in the data set with Mus musculus [6] amounted to 6.37 entries.

Consider `Cc1ccc(C2=NN(c3nc4ccccc4c(=O)n3C)C(c3cccs3)C2)cc1` (stereo not drawn), for which the Activity in the data set with Mus musculus [1] is listed as 74.14%; in the data set with Mus musculus [3], 188.14; in data set [5] it was “tde”; in data set [7] it was “tde”. The IC50 in data set [2] was determined as 70.8 µM; in data set [4], 415 µM. In addition, the inhibition constant (Ki) was determined as 90.7 µM in data set [5] and 130 µM in data set [7]. In the data set on Mus musculus [6], the arm entries stood at 5.14 entries.

In the case of `CCOc1ccc(/C=C/C(=N/Nc2nc3ccccc3c(=O)n2C)c2ccccc2)cc1`, the Activity is 90.23% in the data set on Mus musculus [1], 218.88 with Mus musculus [3], “tde” in data set [5] and “tde” in data set [7]. In addition, the IC50 in data set [2] stood at 429 µM; in data set [4], 29 µM. In addition, the Ki came to 30.6 µM in data set [5] and 80.1 µM in data set [7]. In addition, in the data set with Mus musculus [6], the arm entries stood at 5.75 entries.

Consider `COc1ccc(/C=C/C(=N/Nc2nc3ccccc3c(=O)n2C)c2ccccc2)cc1`, for which the Activity is listed as 86.75% in the data set on Mus musculus [1], 225.38 in the data set on Mus musculus [3], “tde” in data set [5] and “tde” in data set [7]. Further, the IC50 turned out to be 399 µM in data set [2] and 9.05 µM in data set [4]. Moreover, the figures for the Ki in data set [5] and in data set [7] were 10.6 µM and 1.15 µM, respectively. In the data set on Mus musculus [6], the arm entries came out at 4.5 entries.

As to `COc1ccc(/C=C/C(=N/Nc2nc3ccccc3c(=O)n2C)c2ccccc2)cc1OC`, the Activity in the data set with Mus musculus [1] is 130.57%; with Mus musculus [3], 209.63; in data set [5], “tde”; in data set [7], “tde”. Also, the results for the IC50 in data set [2] and in data set [4] were 470 µM and 68 µM, respectively. The values for the inhibition constant (Ki) in data set [5] and in data set [7] were 65.1 µM and 90.7 µM, respectively. In the data set with Mus musculus [6], the arm entries was 5.63 entries.

Consider `Cn1c(=S)[nH]c2ccccc2c1=O`, for which the IC50 is 120 µM in data set [2] and 3.42 µM in data set [4]. In addition, the Ki in data set [5] stood at 78.3 µM; in data set [7], 30.2 µM. The Activity result in data set [5] and in data set [7] was “tde” each time.

For `Cn1c(N2N=C(c3ccc(Cl)cc3)CC2c2cccs2)nc2ccccc2c1=O` (stereo not drawn), the Activity was 61.83% with Mus musculus [1], 244.5 with Mus musculus [3], “tde” in data set [5] and “tde” in data set [7]. In addition, the IC50 in data set [2] turned out to be 27.6 µM; in data set [4] it was 420 µM. In addition, the Ki in data set [5] was 25.6 µM; in data set [7], 65.3 µM. Besides, in the data set on Mus musculus [6], the arm entries was found to be 2.29 entries.

Turning to `Cc1ccc(C(/C=C/c2cccs2)=N\Nc2nc3ccccc3c(=O)n2C)cc1`, the Activity in the data set on Mus musculus [1] is given as 65.57%; in the data set on Mus musculus [3], 204.71; in data set [5] it was “tde”; in data set [7], “tde”. Moreover, the half-maximal inhibitory concentration (IC50) in data set [2] is 419 µM; in data set [4], 33.2 µM. Further, the figures for the Ki in data set [5] and in data set [7] were 188 µM and 190 µM, respectively. In the data set on Mus musculus [6], the arm entries was 5.57 entries.

As for `Cn1c(N/N=C(/C=C/c2cccs2)c2ccc(Cl)cc2)nc2ccccc2c1=O`, the Activity is reported as 50.39% in the data set with Mus musculus [1], 162.17 in the data set on Mus musculus [3], “tde” in data set [5] and “tde” in data set [7]. In addition, the values for the IC50 in data set [2] and in data set [4] were 416 µM and 28 µM, respectively. The Ki came to 69.1 µM in data set [5] and 28.2 µM in data set [7]. Besides, the arm entries with Mus musculus [6] was determined as 8.5 entries.

For `COc1ccc(C(/C=C/c2cccs2)=N\Nc2nc3ccccc3c(=O)n2C)cc1`, the Activity is 49.29% in the data set with Mus musculus [1], 206.29 with Mus musculus [3], “tde” in data set [5] and “tde” in data set [7]. Further, the results for the IC50 in data set [2] and in data set [4] were 299 µM and 27.2 µM, respectively. The Ki was 184 µM in data set [5] and 185 µM in data set [7]. In the data set with Mus musculus [6], the arm entries was 8 entries.

Turning to `Cn1c(NN)nc2ccccc2c1=O`, the figures for the IC50 in data set [2] and in data set [4] were 21.2 µM and 37.4 µM, respectively. For the same compound, the results for the inhibitory constant (Ki) in data set [5] and in data set [7] were 18.6 µM and 25.2 µM, respectively. Moreover, the Activity result in data set [5] and in data set [7] was “tde” each time.

As to `Cc1ccc(C(/C=C/c2ccco2)=N\Nc2nc3ccccc3c(=O)n2C)cc1`, the Activity in the data set with Mus musculus [1] is listed as 82.43%; in the data set with Mus musculus [3] it was 238.67; in data set [5], “tde”; in data set [7] it was “tde”. The concentration for half-maximal inhibition (IC50) in data set [2] amounted to 320 µM; in data set [4] it was 90.8 µM. The values for the Ki in data set [5] and in data set [7] were 179 µM and 181 µM, respectively. The arm entries with Mus musculus [6] worked out at 5.14 entries.

With `Cn1c(N/N=C(/C=C/c2ccccc2)c2ccccc2)nc2ccccc2c1=O`, the Activity with Mus musculus [1] is recorded as 55.43%; with Mus musculus [3] it was 191; in data set [5] it was “tde”; in data set [7] it was “tde”. In addition, the IC50 in data set [2] was 415 µM; in data set [4], 35.1 µM. The inhibition constant (Ki) in data set [5] was 70.5 µM; in data set [7], 34.2 µM. The arm entries in the data set with Mus musculus [6] came out at 5.37 entries.

For the compound `Cn1c(N/N=C(/C=C/c2ccc(Br)cc2)c2ccccc2)nc2ccccc2c1=O`, the Activity is on record as 65.57% with Mus musculus [1], 218.71 in the data set with Mus musculus [3], “tde” in data set [5] and “tde” in data set [7]. In addition, the figures for the 50% inhibitory concentration (IC50) in data set [2] and in data set [4] were 487 µM and 30.5 µM, respectively. Also, the results for the Ki in data set [5] and in data set [7] were 69.6 µM and 40.3 µM, respectively. For the same compound, in the data set with Mus musculus [6], the arm entries was 3.87 entries.

For `Cn1c(N/N=C(/C=C/c2ccc(Cl)cc2)c2ccccc2)nc2ccccc2c1=O`, the Activity in the data set on Mus musculus [1] is given as 125.86%; in the data set with Mus musculus [3], 284.2; in data set [5], “tde”; in data set [7], “tde”. For the same compound, the figures for the IC50 in data set [2] and in data set [4] were 378 µM and 3.56 µM, respectively. The Ki in data set [5] worked out at 7.8 µM; in data set [7], 1.05 µM. Also, the arm entries with Mus musculus [6] is 2.51 entries.

In the case of `C#CCN(C)Cc1ccccc1` [PARGYLINE], the Ki came out at 3.36 µM in data set [5] and 8.5 µM in data set [7].
